Results of several laboratories.
Protocols differ between the studies behind these lines.
Sample: plasma

| SMILES | system | setting | endpoint | result |
| --- | --- | --- | --- | --- |
| Cl.Clc1ccc2c(c1)nc(N1CCNCC1)n2Cc1ccccc1 | rat | intravenous, 1 mg/kg | clearance | 144 mL/min/kg |
| Oc1c(Br)cc(Cl)c2cccnc12 | Sprague-Dawley rat | subcutaneous, 10 mg/kg | CL/F | 31.7 mL/min/kg |
| Cc1nn2c(-c3c(C)nn(C)c3-c3ccc(C(F)(F)F)cc3)nc(CO)c2c(=O)[nH]1 | male Wistar rat | intravenous, 1 mg/kg | clearance | 28 mL/min/kg |
| COCCOC(=O)C1=C(C)NC(C)=C(C(=O)OC(C)C)C1c1cccc([N+](=O)[O-])c1 (stereo not drawn) | male Sprague-Dawley rat | oral, 12 mg/kg | CL/F | 0.0943 mL/min/kg |
| CNC(=O)c1c(C)oc2cc(Oc3ncnc4cc(OC)c(OC)cc34)ccc12 | Sprague-Dawley rat | oral, 1 mg/kg, single dose | CL/F | 3.5 mL/min/kg |
| CCCC[C@@H]1NC(=O)[C@H](Cc2ccc(O)cc2)NC(=O)[C@@H]2CCCN2C(=O)[C@H](CC(=O)O)NC(=O)[C@H](C)NC(=O)[C@H](Cc2ccccc2)NC(=O)[C@@H]2CSCCC(=O)N3CN(CN(C3)C(=O)CCSC[C@@H](C(=O)N[C@@H](C)C(N)=O)NC1=O)C(=O)CCSC[C@H](NC(C)=O)C(=O)N[C@@H](CC(C)(C)C)C(=O)N1CCC[C@H]1C(=O)N[C@@H](CCC(=O)O)C(=O)N[C@H](CCCCNC(=O)CCc1cn(CCOCCOCCOCCOCCOCCOCCOCCOCCOCCOCCNC(=O)CCOCCN(CCOCCC(=O)NCCOCCOCCOCCOCCOCCOCCOCCOCCOCCOCCn3cc(CCC(=O)NCCCC[C@H]4NC(=O)[C@H](CCC(=O)O)NC(=O)[C@@H]5CCCN5C(=O)[C@H](CC(C)(C)C)NC(=O)[C@@H](NC(C)=O)CSCCC(=O)N5CN6CN(C5)C(=O)CCSC[C@H](NC(=O)[C@H](Cc5ccc(O)cc5)NC(=O)[C@@H]5CCCN5C4=O)C(=O)N[C@@H](Cc4ccccc4)C(=O)N[C@@H](C)C(=O)N[C@@H](CC(=O)O)C(=O)N4CCC[C@H]4C(=O)N[C@@H](Cc4ccc(O)cc4)C(=O)N[C@@H](CCCC)C(=O)N[C@H](C(=O)N[C@@H](C)C(N)=O)CSCCC6=O)nn3)CCOCCC(=O)NCCOCCOCCOCCOCCOCCOCCOCCOCCOCCOCCn3cc(CCC(=O)N[C@H]4CSCCC(=O)N5CN6CN(C5)C(=O)CCSC[C@H](NC(=O)[C@@H](CC(=O)O)NC(=O)[C@H](Cc5cccc7ccccc57)NC(=O)[C@@H]5CCCN5C4=O)C(=O)N[C@@H](CCSC)C(=O)N[C@@H](CCCCNC(=N)N)C(=O)N[C@@H](CC(=O)O)C(=O)N[C@@H](Cc4c[nH]c5ccccc45)C(=O)N[C@@H](CO)C(=O)N[C@@H]([C@@H](C)O)C(=O)N4CCC[C@H]4C(=O)N4C[C@H](O)C[C@H]4C(=O)N[C@@H](Cc4c[nH]c5ccccc45)C(=O)N[C@H](C(N)=O)CSCCC6=O)nn3)nn1)C(=O)N1CCC[C@H]1C(=O)N[C@@H](Cc1ccc(O)cc1)C(=O)N2 | rat | intravenous, 2 mg/kg | clearance | 12 mL/min/kg |
| Oc1cc(O)cc(-c2cc3ccc(O)cc3o2)c1 | male rat | intravenous, 5 mg/kg | clearance | 89.5 mL/min/kg |
| O=C(c1cc(Cc2n[nH]c(=O)c3ccccc23)ccc1F)N1CCN(C(=O)C2CC2)CC1 | female Sprague-Dawley rat | intravenous | clearance | 2.22 mL/min |
| CNCc1cc(-c2ccccc2F)n(S(=O)(=O)c2cccnc2)c1 | Sprague-Dawley rat | oral, 10 mg/kg | CL/F | 293 mL/min/kg |
| CCOC(=O)[C@@]12C[C@@H]1[C@@H](n1ccc3c(NC)nc(C#Cc4ccc(Cl)s4)nc31)[C@H](O)[C@@H]2O | male Sprague-Dawley rat | intravenous, 0.5 mg/kg | clearance | 302 mL/min/kg |
| COc1ccc2c(Cc3ccccc3F)c3[n+](cc2c1OC)CCc1cc2c(cc1-3)OCO2.[Br-] | rat | intravenous, 5 mg/kg | clearance | 672 mL/min/kg |
| C#Cc1cccc(Nc2ncnc3cc(OCCOC)c(OCCOC)cc23)c1 | male Sprague-Dawley rat | oral, 12 mg/kg, single dose | CL/F | 22 mL/min/kg |
